22 molecules from ChEMBL document CHEMBL3351561, “Discovery of 9-(1-anilinoethyl)-2-morpholino-4-oxo-pyrido[1,2-a]pyrimidine-7-carboxamides as PI3Kβ/δ inhibitors for the treatment of PTEN-deficient tumours” (Bioorg Med Chem Lett, 2014) can be followed below.

pIC50: −log10 of the molar value. Values after ≈ are worked out from the molar mass of the structure shown.

For series [1], the target named is T1, Phosphatidylinositol 4,5-bisphosphate 3-kinase catalytic subunit beta isoform (Homo sapiens, UniProt P42338). Nature of the series: Inhibition of PI3Kbeta in human MAD-MB-468 cells assessed as inhibition of Ser473 Akt phosphorylation by cellular potency assay.
T1 sequence (P42338 whole entry, canonical isoform): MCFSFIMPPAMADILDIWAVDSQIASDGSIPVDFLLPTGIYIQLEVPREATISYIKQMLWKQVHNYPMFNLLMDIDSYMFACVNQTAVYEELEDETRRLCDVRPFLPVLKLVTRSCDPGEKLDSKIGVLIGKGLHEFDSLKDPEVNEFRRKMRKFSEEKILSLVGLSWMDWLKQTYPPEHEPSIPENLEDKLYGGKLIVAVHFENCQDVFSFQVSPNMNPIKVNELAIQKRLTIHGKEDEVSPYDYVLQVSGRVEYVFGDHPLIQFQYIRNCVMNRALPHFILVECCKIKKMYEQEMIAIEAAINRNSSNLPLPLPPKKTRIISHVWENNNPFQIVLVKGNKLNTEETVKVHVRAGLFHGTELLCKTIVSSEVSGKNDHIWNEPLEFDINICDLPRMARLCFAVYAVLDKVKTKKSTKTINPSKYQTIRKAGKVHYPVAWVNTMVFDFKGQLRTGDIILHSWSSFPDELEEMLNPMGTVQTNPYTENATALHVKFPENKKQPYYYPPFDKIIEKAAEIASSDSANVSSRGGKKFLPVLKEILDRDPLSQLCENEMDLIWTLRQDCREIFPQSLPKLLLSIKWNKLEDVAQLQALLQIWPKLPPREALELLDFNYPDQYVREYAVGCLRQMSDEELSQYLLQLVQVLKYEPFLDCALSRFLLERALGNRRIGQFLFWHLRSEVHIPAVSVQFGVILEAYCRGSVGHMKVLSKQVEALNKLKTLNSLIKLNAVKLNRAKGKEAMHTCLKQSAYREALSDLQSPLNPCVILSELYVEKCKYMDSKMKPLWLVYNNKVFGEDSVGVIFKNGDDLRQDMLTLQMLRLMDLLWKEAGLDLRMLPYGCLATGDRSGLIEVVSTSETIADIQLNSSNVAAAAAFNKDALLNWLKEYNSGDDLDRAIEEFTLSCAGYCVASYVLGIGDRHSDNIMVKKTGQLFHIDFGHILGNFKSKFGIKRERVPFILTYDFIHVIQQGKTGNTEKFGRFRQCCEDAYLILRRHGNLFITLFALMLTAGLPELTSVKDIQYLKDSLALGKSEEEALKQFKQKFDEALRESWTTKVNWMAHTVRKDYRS
Series [2] can be described thus: Buffer/octanol partition coefficient, log D of the compound at pH 7.4 by shake flask method. Format: physicochemical. Summed up:
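LogD at pH 7.4 was measured by shake-flask with a buffer/octanol volume ratio of 100:1.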

The nature of series [3]: Intrinsic clearance in human hepatocytes measured per 10^6 cells. Type of series: ADME, cell-based, Hepatocyte. Particulars: read-out: CLH. In a few lines:
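Intrinsic clearance was measured in human hepatocytes and is expressed in µL/min/10^6 cells.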

Series [4] is described as follows: Solubility of the compound in phosphate buffer at pH 7.4. Type of series: physicochemical. Summed up: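 Solubility was measured from solid material in phosphate buffer at pH 7.4.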
Series [5] can be described thus: Apparent permeability from apical (pH 6.5) to […] of human Caco2 cells. Type of series: ADME, cell-based. Particulars: Caco-2, pH 6.5.
The species entered for series [6] is Homo sapiens. The experiment in a line: Ratio of IC50 for human recombinant PI3Kalpha to IC50 human recombinant PI3Kbeta. In a few lines:
(§1)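 Ratio is taken from enzyme IC50 values, each the geometric mean of 3 or more determinations. In the PI3Kβ enzyme assay, functional enzyme concentration was measured experimentally. The tight-binding limit, half that concentration, is 10 nM, so β IC50 values near that floor set a cap on the ratio.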

The species named for series [7] is Homo sapiens. Nature of the series: Ratio of IC50 for human recombinant PI3Kgamma to IC50 human recombinant PI3Kbeta. In a few lines:
as §1

Series [8] deals with T2, Phosphatidylinositol 4,5-bisphosphate 3-kinase catalytic subunit alpha isoform (Homo sapiens, UniProt P42336). Nature of the series: Inhibition of human recombinant PI3Kalpha assessed as depletion of ATP substrate by Ultra Glo luciferase assay. In a few lines: (§2)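 Enzyme IC50s are reported as the geometric mean of 3 or more values.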
T2 sequence (P42336 whole entry, canonical isoform): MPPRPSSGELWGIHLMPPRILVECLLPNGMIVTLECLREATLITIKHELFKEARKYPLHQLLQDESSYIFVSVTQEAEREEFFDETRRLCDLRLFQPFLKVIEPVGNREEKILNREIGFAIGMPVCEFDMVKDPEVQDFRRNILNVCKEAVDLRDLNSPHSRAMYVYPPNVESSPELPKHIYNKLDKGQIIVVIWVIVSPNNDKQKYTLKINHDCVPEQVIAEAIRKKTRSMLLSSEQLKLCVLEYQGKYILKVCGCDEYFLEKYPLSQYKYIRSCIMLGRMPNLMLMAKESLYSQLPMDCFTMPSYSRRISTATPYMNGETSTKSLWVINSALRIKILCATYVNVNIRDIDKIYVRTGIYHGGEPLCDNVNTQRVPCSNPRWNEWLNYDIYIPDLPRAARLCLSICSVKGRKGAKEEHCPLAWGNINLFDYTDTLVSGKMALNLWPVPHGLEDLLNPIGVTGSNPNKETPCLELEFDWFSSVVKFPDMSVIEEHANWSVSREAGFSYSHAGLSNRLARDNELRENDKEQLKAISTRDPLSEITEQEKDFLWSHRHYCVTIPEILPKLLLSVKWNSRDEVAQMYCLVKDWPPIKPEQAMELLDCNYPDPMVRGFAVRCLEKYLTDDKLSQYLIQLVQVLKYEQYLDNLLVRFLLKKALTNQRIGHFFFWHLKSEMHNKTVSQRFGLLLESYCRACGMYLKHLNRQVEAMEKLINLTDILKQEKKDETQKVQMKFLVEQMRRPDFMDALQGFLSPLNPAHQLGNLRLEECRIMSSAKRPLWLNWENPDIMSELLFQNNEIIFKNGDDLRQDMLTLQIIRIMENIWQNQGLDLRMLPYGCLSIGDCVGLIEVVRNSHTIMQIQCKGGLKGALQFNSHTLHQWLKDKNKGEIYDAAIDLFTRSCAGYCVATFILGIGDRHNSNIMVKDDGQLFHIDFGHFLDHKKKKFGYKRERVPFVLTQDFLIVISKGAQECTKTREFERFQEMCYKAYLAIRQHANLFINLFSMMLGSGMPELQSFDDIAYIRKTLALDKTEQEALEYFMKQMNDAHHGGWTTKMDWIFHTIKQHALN
In series [9] the target is T1, Phosphatidylinositol 4,5-bisphosphate 3-kinase catalytic subunit beta isoform. The experiment in a line: Inhibition of human recombinant PI3Kbeta assessed as depletion of ATP substrate by Ultra Glo luciferase assay. In a few lines: as §2
The target of series [10] is Phosphatidylinositol 4,5-bisphosphate 3-kinase catalytic subunit gamma isoform (Homo sapiens, UniProt P48736). The experiment in a line: Inhibition of human recombinant PI3Kgamma assessed as depletion of ATP substrate by Ultra Glo luciferase assay. In a few lines:
as §2

Series [11] addresses T3, Phosphatidylinositol 4,5-bisphosphate 3-kinase catalytic subunit delta isoform (Homo sapiens, UniProt O00329).
T3 sequence (O00329 whole entry): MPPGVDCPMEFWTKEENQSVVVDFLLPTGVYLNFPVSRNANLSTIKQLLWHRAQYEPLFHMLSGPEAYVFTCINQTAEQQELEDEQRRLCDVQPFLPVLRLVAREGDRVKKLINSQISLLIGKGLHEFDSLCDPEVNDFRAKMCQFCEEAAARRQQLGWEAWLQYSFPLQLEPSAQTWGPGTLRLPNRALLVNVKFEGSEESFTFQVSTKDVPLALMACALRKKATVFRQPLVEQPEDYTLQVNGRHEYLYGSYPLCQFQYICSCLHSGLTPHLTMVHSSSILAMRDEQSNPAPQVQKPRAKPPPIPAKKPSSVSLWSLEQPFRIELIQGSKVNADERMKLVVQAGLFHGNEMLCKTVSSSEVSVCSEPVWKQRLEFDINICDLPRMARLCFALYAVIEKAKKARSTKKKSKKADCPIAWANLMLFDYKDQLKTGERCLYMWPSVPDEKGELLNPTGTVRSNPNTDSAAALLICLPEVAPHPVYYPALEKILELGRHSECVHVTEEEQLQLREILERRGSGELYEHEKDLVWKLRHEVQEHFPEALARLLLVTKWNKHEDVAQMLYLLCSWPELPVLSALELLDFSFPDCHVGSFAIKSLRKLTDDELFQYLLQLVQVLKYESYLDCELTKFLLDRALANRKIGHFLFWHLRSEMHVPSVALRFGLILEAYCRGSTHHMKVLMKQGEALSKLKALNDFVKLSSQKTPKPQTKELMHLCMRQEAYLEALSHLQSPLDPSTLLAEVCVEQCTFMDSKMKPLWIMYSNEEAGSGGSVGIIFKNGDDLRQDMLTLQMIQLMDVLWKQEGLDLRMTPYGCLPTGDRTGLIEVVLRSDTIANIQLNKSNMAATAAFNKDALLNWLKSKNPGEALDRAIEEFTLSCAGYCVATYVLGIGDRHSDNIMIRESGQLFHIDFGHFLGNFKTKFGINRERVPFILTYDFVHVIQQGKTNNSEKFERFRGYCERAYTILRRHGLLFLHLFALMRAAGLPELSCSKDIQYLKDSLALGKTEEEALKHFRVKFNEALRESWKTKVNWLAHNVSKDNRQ
The experiment in a line: Inhibition of human recombinant PI3Kdelta assessed as depletion of ATP substrate by Ultra Glo luciferase assay. In a few lines:
as §2

In series [12] the target is T2, Phosphatidylinositol 4,5-bisphosphate 3-kinase catalytic subunit alpha isoform. Nature of the series: Inhibition of PI3Kalpha in human BT474 cells assessed as inhibition of […] Akt phosphorylation after 2 hrs by fluorescence assay. Format: cell-based, BT-474. In a few lines:
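BT474 cells were seeded in DMEM with 10% FCS and 1% glutamine and left to adhere overnight, then treated with compound in DMSO for 2 h at 37 °C and 5% CO2. Cells were lysed with a phosphatase/protease-inhibitor buffer. Lysate was captured on anti-total-Akt plates, probed with anti-phospho-Akt Thr308 and an HRP secondary, and read by fluorescence (ex 325/em 420 nm). Values are the geometric mean of ≥2 determinations.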

The species named for series [13] is Homo sapiens. Nature of the series: Ratio of IC50 for PI3Kalpha human BT474 cells to IC50 PI3Kbeta in human […] cells.

Sequence of Phosphatidylinositol 4,5-bisphosphate 3-kinase catalytic subunit gamma isoform (P48736 whole entry, canonical isoform): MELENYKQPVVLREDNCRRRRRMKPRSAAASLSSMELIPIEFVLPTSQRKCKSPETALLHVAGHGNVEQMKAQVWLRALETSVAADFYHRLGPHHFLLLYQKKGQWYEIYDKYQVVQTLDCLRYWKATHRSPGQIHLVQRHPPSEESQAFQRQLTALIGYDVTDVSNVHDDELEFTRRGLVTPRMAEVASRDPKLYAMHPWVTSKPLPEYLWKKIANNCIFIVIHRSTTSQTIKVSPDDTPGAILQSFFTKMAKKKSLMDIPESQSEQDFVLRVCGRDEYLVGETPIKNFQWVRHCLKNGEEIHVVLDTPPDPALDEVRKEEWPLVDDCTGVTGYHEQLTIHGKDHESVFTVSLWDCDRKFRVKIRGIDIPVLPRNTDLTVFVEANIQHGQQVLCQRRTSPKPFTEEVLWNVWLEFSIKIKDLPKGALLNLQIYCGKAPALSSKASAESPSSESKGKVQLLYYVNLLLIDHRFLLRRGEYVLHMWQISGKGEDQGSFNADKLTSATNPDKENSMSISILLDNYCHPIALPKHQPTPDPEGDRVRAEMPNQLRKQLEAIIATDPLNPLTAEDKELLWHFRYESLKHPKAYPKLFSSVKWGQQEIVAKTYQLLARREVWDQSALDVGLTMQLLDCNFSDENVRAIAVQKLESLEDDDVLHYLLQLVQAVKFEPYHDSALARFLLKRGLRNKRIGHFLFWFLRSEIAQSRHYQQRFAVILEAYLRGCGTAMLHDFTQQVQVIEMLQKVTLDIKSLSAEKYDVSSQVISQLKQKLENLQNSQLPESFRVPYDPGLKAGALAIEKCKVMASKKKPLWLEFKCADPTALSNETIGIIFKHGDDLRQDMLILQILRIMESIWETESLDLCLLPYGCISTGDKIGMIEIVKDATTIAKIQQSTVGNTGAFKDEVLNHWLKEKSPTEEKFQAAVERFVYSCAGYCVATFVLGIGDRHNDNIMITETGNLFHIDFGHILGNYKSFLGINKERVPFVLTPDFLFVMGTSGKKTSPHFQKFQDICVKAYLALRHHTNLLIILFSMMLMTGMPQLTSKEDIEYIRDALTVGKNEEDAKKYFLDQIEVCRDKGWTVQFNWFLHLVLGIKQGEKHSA

The term pIC50 denotes the negative decadic logarithm of the IC50, by convention in mol/L. The logD is lipophilicity at a set pH, counting ionised and neutral species. A higher logD goes with higher lipophilicity. The term solubility denotes the dissolved amount per volume that the medium holds. A low value points to a poorly soluble substance. On to `C[C@@H](Nc1cc(F)cc(F)c1)c1cc(C(=O)N2CCOCC2)cn2c(=O)cc(N3CCOCC3)nc12`, for which, in [1], the pIC50 was 7.60. The logD in series [2] stood at 2.7. For the same molecule, the hepatocyte CLint in series [3] came to 6 µL/min/1e6 cells. Besides, the solubility in series [4] came out at 316 µM (≈ 158 µg/mL).
Broadly, the Papp A→B is the apparent permeability from the apical to the basolateral side of a cell layer. `C[C@@H](Nc1cc(F)cc(F)c1)c1cc(C(=O)N2CCN(C)CC2)cn2c(=O)cc(N3CCOCC3)nc12`: in series [1], the pIC50 is 7.54. Further, the Papp A→B in [5] came to 9 ×10⁻⁶ cm/s. Moreover, the logD in series [2] is 2.6. The hepatocyte CLint in series [3] came to 6 µL/min/1e6 cells. The same molecule registered a solubility in [4] greater than 1500 µM.
Turning to `Cc1cc(C(C)Nc2cccc(Cl)c2)c2nc(N3CCOCC3)cc(=O)n2c1` (configuration not stated), the pIC50 in series [1] was 7.77.
For the molecule `Cc1cc(C(C)Nc2cc(F)cc(F)c2)c2nc(N3CCOCC3)cc(=O)n2c1` (configuration not stated), the pIC50 in series [1] was 8.05.
Same read-out and setting: the same measure for `CC(Nc1ccc(Cl)cc1)c1cc(C(=O)NCCN(C)C)cn2c(=O)cc(N3CCOCC3)nc12` (racemic): 7.12.
For `CC(Nc1cccc(F)c1)c1cc(C(=O)N(C)C)cn2c(=O)cc(N3CCOCC3)nc12` (racemic), in series [1], the pIC50 is 7.41. Besides, the Papp A→B in [5] is 39 ×10⁻⁶ cm/s. Moreover, the hepatocyte CLint in series [3] amounted to 45 µL/min/1e6 cells. This molecule also returned a solubility in series [4] of 23 µM (≈ 10.1 µg/mL).
For the molecule `CC(Nc1cccc(F)c1F)c1cc(C(=O)N(C)C)cn2c(=O)cc(N3CCOCC3)nc12` (racemic), in series [1], the pIC50 is 7.14. This molecule also registered a logD in series [2] of 2.7. In series [3], the hepatocyte CLint was found to be 9 µL/min/1e6 cells. This molecule yielded a solubility in series [4] of 28 µM (≈ 12.8 µg/mL).
Turning to `CC(Nc1cc(F)cc(F)c1)c1cc(C(=O)N(C)CCO)cn2c(=O)cc(N3CCOCC3)nc12` (racemic), the pIC50 in series [1] was 8.10. The molecule further showed a logD in [2] of 2.1. Also, the hepatocyte CLint in series [3] amounted to 10 µL/min/1e6 cells. In [4], this molecule gave a solubility of 930 µM (≈ 453 µg/mL).
For the molecule `Cc1cccc(NC(C)c2cc(C)cn3c(=O)cc(N4CCOCC4)nc23)c1` (racemic), the pIC50 in [1] was 7.09.
As for `Cc1cc(C(C)Nc2ccc(F)cc2)c2nc(N3CCOCC3)cc(=O)n2c1` (racemic), the pIC50 in [1] is 6.72.
As to `CC(Nc1cccc(Cl)c1)c1cc(C(=O)NCCN(C)C)cn2c(=O)cc(N3CCOCC3)nc12` (racemic), in series [1], the pIC50 was 8.00.
For the molecule `CC(Nc1ccccc1Cl)c1cc(C(=O)NCCN(C)C)cn2c(=O)cc(N3CCOCC3)nc12` (racemic), in series [1], the pIC50 was 8.15.
As to `CC(Nc1ccc(F)cc1)c1cc(C(=O)NCCN(C)C)cn2c(=O)cc(N3CCOCC3)nc12` (racemic), in series [1], the pIC50 was 7.92. For the same molecule, in series [5], the Papp A→B is 0.2 ×10⁻⁶ cm/s. This molecule showed a logD in series [2] of 1.8.
In the case of `CC(Nc1cccc(F)c1)c1cc(C(=O)NCCN(C)C)cn2c(=O)cc(N3CCOCC3)nc12` (racemic), the pIC50 in series [1] was 8.70. Further, the Papp A→B in series [5] came to 0.3 ×10⁻⁶ cm/s. In [2], the log distribution coefficient (logD) was determined as 2.
In the case of `CC(Nc1ccccc1F)c1cc(C(=O)NCCN(C)C)cn2c(=O)cc(N3CCOCC3)nc12` (racemic), in [1], the pIC50 is 7.64. Besides, the Papp A→B in series [5] was determined as 0.8 ×10⁻⁶ cm/s. In addition, the logD in series [2] is 1.9.
For `CC(Nc1cccc(C(F)(F)F)c1)c1cc(C(=O)NCCN(C)C)cn2c(=O)cc(N3CCOCC3)nc12` (racemic), the pIC50 in series [1] was 7.13.
Same read-out and setting: to `Cc1ccc(NC(C)c2cc(C(=O)NCCN(C)C)cn3c(=O)cc(N4CCOCC4)nc23)cc1` (racemic) belongs 6.28.
Consider `CC(Nc1ccccc1)c1cc(C(=O)N(C)C)cn2c(=O)cc(N3CCOCC3)nc12` (single isomer, unassigned; (+)), for which the Ratio IC50 in the series filed under Homo sapiens [6] is 50; in the series listed under Homo sapiens [7], 550; in the series filed under Homo sapiens [13], 60. The pIC50 is 6.81 in series [1]; 6.25 in series [8]; 7.96 in [9]; 5.22 in series [10]; 6.96 in series [11]; 5.02 in [12]. In [2], this molecule registered a logD of 2.4.
With `CC(Nc1ccccc1)c1cc(C(=O)NCCN(C)C)cn2c(=O)cc(N3CCOCC3)nc12` (single isomer, unassigned; (-)), the pIC50 was 8.10 in series [1]; 6.43 in series [8]; 8.10 in series [9]; 5.16 in series [10]; 7.07 in [11]; 5.66 in series [12]. The Papp A→B in [5] came to 0.2 ×10⁻⁶ cm/s. This molecule showed a logD in series [2] of 1.7.
On to `CC(Nc1cc(F)cc(Cl)c1)c1cc(C(=O)N(C)C)cn2c(=O)cc(N3CCOCC3)nc12` (single isomer, unassigned; (-)), for which the pIC50 in series [1] was 7.96. The molecule further yielded a logD in series [2] of 3.5. Further, the hepatocyte CLint in [3] is 19 µL/min/1e6 cells.
As to `CC(Nc1cc(F)c(F)c(F)c1)c1cc(C(=O)N(C)C)cn2c(=O)cc(N3CCOCC3)nc12` (single isomer, unassigned; (-)), in [1], the pIC50 is 7.96. Besides, the hepatocyte CLint in series [3] turned out to be 13 µL/min/1e6 cells. The molecule also yielded a solubility in [4] of 10 µM (≈ 4.75 µg/mL).
As for `CC(Nc1cc(F)cc(F)c1F)c1cc(C(=O)N(C)C)cn2c(=O)cc(N3CCOCC3)nc12` (single isomer, unassigned; (-)), the pIC50 in series [1] was 7.60. In series [2], this molecule yielded a logD of 2.9. Moreover, the hepatocyte CLint in [3] was determined as 15 µL/min/1e6 cells. In addition, the solubility in series [4] stood at 46 µM (≈ 21.9 µg/mL).
